# Screening data: PubChem, several laboratories
# DNA FID counter: counter-screen for HCV NS3 helicase inhibitors: DNA intercalator displacement; DNA fluorescent intercalator displacement, fluorescence; inhibition, % at 7.9 µM; 0.17% of 290,000 active; in the data active = inhibition above about 37%;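 note: higher means more ethidium bromide displaced from hairpin DNA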
# RAD54 branch: inhibitors of human RAD54 branch migration. RAD54 Holliday junction branch migration, FAM/BHQ fluorescence. Q92698. inhibition, % at 10.4 µM. 0.14% of 360,000 active. AID 602329;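 active = mean normalized replicate activity at least 40 and at least half of replicates scoring 40 or more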;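 note: inhibitors cause a drop in the FAM fluorescence signal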
# Target sequence (Q92698 whole entry, looked up): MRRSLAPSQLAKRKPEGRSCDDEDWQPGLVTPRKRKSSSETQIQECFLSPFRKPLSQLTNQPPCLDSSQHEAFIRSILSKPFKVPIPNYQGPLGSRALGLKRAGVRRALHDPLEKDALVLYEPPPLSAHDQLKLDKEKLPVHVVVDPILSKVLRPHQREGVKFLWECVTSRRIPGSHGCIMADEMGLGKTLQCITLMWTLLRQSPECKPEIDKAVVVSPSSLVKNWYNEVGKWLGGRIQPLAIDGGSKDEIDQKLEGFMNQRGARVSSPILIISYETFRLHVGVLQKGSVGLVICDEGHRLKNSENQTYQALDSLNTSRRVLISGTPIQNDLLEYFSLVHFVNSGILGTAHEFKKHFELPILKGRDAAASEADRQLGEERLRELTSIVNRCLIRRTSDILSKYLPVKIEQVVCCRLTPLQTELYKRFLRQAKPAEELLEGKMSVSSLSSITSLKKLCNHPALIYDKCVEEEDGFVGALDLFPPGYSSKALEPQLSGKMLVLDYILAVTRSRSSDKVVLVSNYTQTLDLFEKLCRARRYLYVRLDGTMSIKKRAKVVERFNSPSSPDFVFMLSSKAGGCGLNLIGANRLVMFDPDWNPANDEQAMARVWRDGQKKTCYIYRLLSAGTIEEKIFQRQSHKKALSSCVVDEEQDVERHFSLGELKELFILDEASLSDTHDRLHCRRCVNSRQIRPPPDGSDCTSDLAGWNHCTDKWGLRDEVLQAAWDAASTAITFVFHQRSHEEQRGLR
# IMP-1 inh: blocks Pseudomonas aeruginosa IMP-1 metallo-beta-lactamase. 0.45% of 290,000 active. purified IMP-1, nitrocefin hydrolysis, epi-absorbance fluorescence. inhibition, % at 5.6 µM. AID 1556;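 active = inhibition above the mean plus 3 SD of all compounds in the same screening run, cut at about 4.5% in these data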
#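 System: purified IMP-1; amount: IMP-1 0.2 nM before substrate addition; compound: single dose, 5.6 µM; times: 25 °C, 15 min preincubation, 25 min reaction; signal: Epi-absorbance via hydrolysed-nitrocefin quenching of white-plate fluorescence, 480/530 nm, EDTA stop; benchmarks: DMSO with and without IMP-1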
# VIM-2 inhibitor: inhibitors of Pseudomonas aeruginosa VIM-2 metallo-beta-lactamase. purified VIM-2, nitrocefin hydrolysis, epi-absorbance fluorescence. inhibition, % at 5.6 µM. 0.89% of 290,000 active. AID 1527;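 active = inhibition above the mean of all tested compounds plus 3 SD, cutoff set per screening run, cut at about 7.5% in these data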;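 note: red hydrolysis product quenches plate fluorescence so inhibitors raise well fluorescence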
# PvdQ acylase: P. aeruginosa PvdQ acylase inhibition. AID 488965. inhibition, % at 10 µM. 0.063% of 340,000 active. purified PvdQ acylase, fluorescence plate reader; in the data active = inhibition above about 30%, passing the limit was not always enough
# Numbers stand for hits; . = inactive; / = no result given. Shown are actives, neighbours in structure and some others; about 1% of the full set was active somewhere.
SMILES,DNA FID counter,RAD54 branch,IMP-1 inh,VIM-2 inhibitor,PvdQ acylase
CCCc1cc(=O)oc2cc(OC(C)C(=O)NCCCn3ccnc3)ccc12 (stereo not given),.,.,.,.,.
COc1ccc(CCNC(=O)c2cc3c(=O)n4ccccc4nc3n(CC3CCCO3)c2=N)cc1OC (stereo not given),.,.,.,.,.
O=C(O)C/C(=C\c1cc2c(cc1Br)OCO2)c1nc2ccccc2s1,.,.,.,8.8,.
COc1ccccc1OCC(=O)NCCCn1ccnc1,.,/,.,.,.
C[C@H]1CN([C@@H](C)CO)S(=O)(=O)c2ccc(C3=CCCC3)cc2O[C@H]1CN(C)Cc1ccccn1,/,.,/,/,/
COc1ccc(CNC(=O)[C@H](CCSC)NC(=O)N2CCn3c2nc2ccccc23)cc1,.,.,.,.,.
COc1ccccc1OCc1nc(C#N)c(NCCCn2ccnc2)o1,.,.,.,.,.
O=C(CCN1CCCCC1)NCC[C@@H]1CC[C@@H](NC(=O)C2CC2)[C@@H](CO)O1,/,.,/,/,/
O=C(NC1CCSC1)c1cccc(Cl)c1 (stereo not given),.,.,.,.,81
Cc1ccc(S(=O)(=O)N(C)C[C@@H]2Oc3cc(Br)ccc3S(=O)(=O)N([C@H](C)CO)C[C@@H]2C)cc1,/,.,/,/,/
CO[C@H]1CN(C)C(=O)c2ccc(NC(=O)C3CC3)cc2OC[C@H](C)NC[C@H]1C,/,.,/,/,/
C#CCOCCOCCOCCNc1nc(N2CCN(C(=O)[C@H]([C@@H](C)CC)n3cc([C@@H](N)Cc4ccc(O)cc4)nn3)CC2)nc(N2CCN(C(=O)[C@H](CCCCN)n3cc([C@@H](N)C(C)CC)nn3)CC2)n1 (stereo not given in full),43,.,.,.,.
COC(=O)c1c(NC(=O)C(=O)N2CCOCC2)sc2c1CCC2,.,.,.,10.5,.
COc1cccc(C#Cc2cnc3c(c2)C(=O)N([C@@H](C)CO)C[C@H](C)[C@H](CN(C)C(C)=O)O3)c1,/,.,/,/,/
CN1c2ccc(C#Cc3cccnc3)cc2[C@@H]2[C@@H](CCN2C(=O)C2CCCCC2)[C@H]1CO,/,.,/,/,/
Cc1cc(C)n2nc(C(=O)Nc3ccc4c(c3)OCO4)cc2n1,.,.,4.7,.,.
CC1CCC(NC(=O)Cn2c(=O)oc3cc(S(=O)(=O)N4CCCC4)ccc32)CC1 (stereo not given),.,.,4.9,.,.
CCOC(=O)N1CCN(S(=O)(=O)c2ccc(OCC(=O)OC)c(Cl)c2)CC1,.,.,5.0,.,.
O=C(NC12CC3CC(CC(C3)C1)C2)c1ccc([N+](=O)[O-])cc1,.,.,.,.,.
Cc1ccc(N=c2c([N+](=O)[O-])nn(-c3ccc(Cl)cc3)n2O)cc1C,.,.,12,.,.
O=C(CC(F)(F)F)N1C[C@@H]2[C@H](c3ccccc31)[C@H](CO)N2C(=O)C1CCOCC1,/,.,/,/,/
COc1ccc(C2=Nn3c(nnc3-c3cccnc3)SC2)cc1,.,.,.,.,.
Cc1cccc(S(=O)(=O)N2C[C@H](O)COC[C@H]3O[C@H](CC(=O)N4CCN(C)CC4)CC[C@@H]32)c1,/,.,/,/,/
CN(C)CC(=O)Nc1ccc2c(c1)[C@H]1C[C@@H](CC(=O)NCCc3ccccc3)O[C@H](CO)[C@H]1O2,/,.,/,/,/
C#CCOCCOCCOCCNc1nc(N2CCN(C(=O)CCCCCCCCCCNC(=O)[C@H](CCCCN)n3cc(CCO)nn3)CC2)nc(N2CCN(C(=O)CCCCCCCCCCNC(=O)[C@H](CCCCN)n3cc(CCO)nn3)CC2)n1,/,50,/,/,.
SMILES,DNA FID counter,RAD54 branch,IMP-1 inh,VIM-2 inhibitor,PvdQ acylase
CCN(CC)c1ccc2nc3ccccc3[n+](CC)c2c1,.,54,.,11,.
Cc1nn2c(-c3cccc(NC(=O)c4ccco4)c3)nnc2c2ccccc12,.,.,.,9.8,.
CN1C(=O)c2cc(NC(=O)c3ccccc3)ccc2OC[C@H]2O[C@H](CC(=O)NC3CCCC3)CC[C@@H]21,/,.,/,/,/
CCOC(=O)c1sc(CS(=O)(=O)c2ccc(Cl)cc2)nc1C,.,/,.,.,.
COCC(=O)Nc1ccc2c(c1)C(=O)N(C)[C@@H]1CC[C@@H](CC(=O)NCc3ccc(OC)cc3)O[C@H]1CO2,/,.,/,/,/
COc1ccc(CNc2c(C(=O)O)cnc3c2cnn3C)cc1,.,.,.,9.9,.
O=[N+]([O-])c1nn(-c2ccc3c(c2)OCCO3)n(O)c1=Nc1ccc(Cl)cc1,.,.,.,.,.
CC(C)S(=O)(=O)N1CCCC(C(=O)c2cccc(Cl)c2)C1 (stereo not given),.,/,40,.,.
COCC(=O)Nc1sc2c(c1C(=O)OC)CCCC2,.,.,.,.,.
CSCC[C@H](NC(=O)N1CCn2c1nc1ccccc12)C(=O)NCc1ccc(F)cc1,.,.,51,.,.
CC1CCN(CCCNC(=O)c2n[nH]c(=O)c3ccccc23)CC1,.,.,.,.,.
COC(=O)c1c(NC(=O)Cc2cccs2)sc2c1CCCC2,.,/,4.5,.,.
COC(=O)c1ccc(NC(=O)Cn2nc(C(=O)Nc3ccc(C)cc3)ccc2=O)cc1,.,.,11,.,.
COCC(=O)Nc1ccc2c(c1)C(=O)N(C)[C@H]1CC[C@H](CC(=O)NC3CCCC3)O[C@H]1CO2,/,.,/,/,/
COCCC(=O)N1CCCC(C(=O)c2ccccc2SC)C1 (stereo not given),.,.,19,.,.
Cc1noc(C)c1NC(=O)N(C)C[C@@H]1OCCCC[C@@H](C)Oc2ccc(NS(=O)(=O)c3ccc(Cl)cc3)cc2C(=O)N([C@H](C)CO)C[C@H]1C,/,.,/,/,/
CCOC(=O)CSc1nnc2c3ccccc3n(CC)c2n1,.,.,.,7.9,.
C#CCOCCOCCOCCNc1nc(N2CCN(C(=O)[C@H]([C@@H](C)CC)n3cc([C@@H](N)CO)nn3)CC2)nc(N2CCN(C(=O)[C@H](CCCCN)n3cc([C@@H](N)CC(C)C)nn3)CC2)n1,43,/,.,.,/
O=[N+]([O-])c1nn(-c2ccc(Cl)cc2)n(O)c1=NCc1ccccc1,.,.,.,.,41
CC(=O)N(C)C[C@@H]1Oc2ncc(-c3ccc(C#N)cc3)cc2C(=O)N([C@@H](C)CO)C[C@@H]1C,/,.,/,/,/
Cn1c(OCc2cccnc2)nc2c1c(=O)n(Cc1ccccc1)c(=O)n2C,.,.,.,8.7,.
COc1ccc(OC)c(-c2cc(C(=O)NCCCn3ccnc3)no2)c1,.,/,.,8.4,.
CC1CCCN(CCCNC(=O)C2CC(=O)N(c3ccc(F)c(Cl)c3)C2)C1 (stereo not given),.,/,5.8,.,.
O=C(C[C@@H]1C=C[C@H](NS(=O)(=O)c2ccc(F)cc2)[C@@H](CO)O1)NCCN1CCCCC1,/,.,/,/,/
Cc1nc2nc(-c3ccco3)nn2c(C)c1Cl,.,.,.,.,.
Cn1c2ccccc2c2nnc(SCC(=O)NC3CCCC3)nc21,.,.,.,9.2,.
